Measurements reported in ChEMBL document CHEMBL3102803, “Design, synthesis, and biological evaluation of novel piperidine-4-carboxamide derivatives as potent CCR5 inhibitors” (Eur J Med Chem, 2014).
pIC50: −log10 of the molar value.

Tests used:
[1] = target: T1, C-C chemokine receptor type 5 (Homo sapiens, UniProt P51681); assay: Inhibition of CCR5 (unknown origin) expressed in CHO cells assessed as inhibition of RANTES-induced intracellular Ca2+ mobilization after 10 mins by Fluo-4 AM staining-based fluorescence assay; type: functional, cell-based
[2] = tested on: HEK293; assay: Cytotoxicity against HEK293 cells at 50 uM after 7 hrs by CCK-8 assay; type: cell-based; conditions: human, hek293, 7 h
Outline: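 HEK293 cells at 5000 cells/well preincubated 24 h at 37 °C in 5% CO2, then exposed to compound for 7 h. CCK-8 reagent added, plates incubated a further 2 h at 37 °C, and absorbance read at […].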

[3] = Half life in Sprague-Dawley rat at 4 mg/kg, iv; type: ADME, organism-based; parameters: dose 4 mg/kg, route intravenous; conditions: in vivo
[4] = Volume of distribution at steady state in Sprague-Dawley rat at 4 mg/kg, iv; type: ADME, organism-based; parameters: dose 4 mg/kg, route intravenous; conditions: in vivo, read-out: Vdss
[5] = target: hERG (KCNH2) (Homo sapiens, UniProt Q12809); assay: Inhibition of human ERG at 3 uM by patch clamp assay
[6] = AUC (0 to 24 hrs) in Sprague-Dawley rat at 4 mg/kg, iv; type: ADME, organism-based; parameters: time < 24 hr, dose 4 mg/kg, route intravenous; conditions: plasma
[7] = tested on: Human immunodeficiency virus 1; assay: Antiviral activity against HIV-1 infected in human SupT1 cells assessed as inhibition of viral infectivity after 48 hrs by luciferase reporter gene assay; type: functional, organism-based; conditions: Human immunodeficiency virus 1, SUP-T1, 48 h
Outline: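 Pseudovirions made by co-transfecting 293T cells with pNL-Luc-E- and pENV-R5. Supernatant collected at 48 h, filtered, and capsid protein quantified by p24 antigen-capture ELISA. SupT1 cells (1 × 10^5) infected with supernatant in the presence of compound, lysed 48 h post-infection, and firefly luciferase activity measured.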

[8] = Half life in Sprague-Dawley rat at 25 mg/kg, po; type: ADME, organism-based; parameters: dose 25 mg/kg, route oral; conditions: in vivo
[9] = AUC (0 to 24 hrs) in Sprague-Dawley rat at 25 mg/kg, po; type: ADME, organism-based; parameters: time < 24 hr, dose 25 mg/kg, route oral; conditions: plasma
[10] = Oral bioavailability in Sprague-Dawley rat at 25 mg/kg; type: ADME, organism-based; conditions: in vivo
[11] = tested on: Rattus norvegicus; assay: Volume of distribution at steady state in Sprague-Dawley rat at 25 mg/kg, po; type: ADME, organism-based; parameters: dose 25 mg/kg, route oral; conditions: in vivo
[12] = Plasma clearance in Sprague-Dawley rat at 4 mg/kg, iv; type: ADME, organism-based; parameters: dose 4 mg/kg, route intravenous
[13] = Plasma clearance in Sprague-Dawley rat at 25 mg/kg, po; type: ADME, organism-based; parameters: dose 25 mg/kg, route oral
[14] = target: T1, C-C chemokine receptor type 5; assay: Antagonist activity at CCR5 (unknown origin) expressed in CHO cell membranes assessed as inhibition of RANTES-stimulated [35S]-GTPgammaS binding after 1 hr by liquid scintillation counting analysis; type: functional

T1 sequence (P51681 whole entry): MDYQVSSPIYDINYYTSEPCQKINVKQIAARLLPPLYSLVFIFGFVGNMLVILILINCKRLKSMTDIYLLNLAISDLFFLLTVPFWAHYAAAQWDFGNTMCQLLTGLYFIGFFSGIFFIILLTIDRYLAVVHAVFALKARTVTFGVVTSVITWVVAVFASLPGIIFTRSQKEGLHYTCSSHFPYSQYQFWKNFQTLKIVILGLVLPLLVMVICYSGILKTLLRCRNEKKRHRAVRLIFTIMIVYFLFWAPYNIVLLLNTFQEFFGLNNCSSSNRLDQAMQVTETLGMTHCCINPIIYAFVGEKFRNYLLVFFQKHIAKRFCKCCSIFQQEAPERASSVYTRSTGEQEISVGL
Chain of hERG (KCNH2) (Q12809 whole entry): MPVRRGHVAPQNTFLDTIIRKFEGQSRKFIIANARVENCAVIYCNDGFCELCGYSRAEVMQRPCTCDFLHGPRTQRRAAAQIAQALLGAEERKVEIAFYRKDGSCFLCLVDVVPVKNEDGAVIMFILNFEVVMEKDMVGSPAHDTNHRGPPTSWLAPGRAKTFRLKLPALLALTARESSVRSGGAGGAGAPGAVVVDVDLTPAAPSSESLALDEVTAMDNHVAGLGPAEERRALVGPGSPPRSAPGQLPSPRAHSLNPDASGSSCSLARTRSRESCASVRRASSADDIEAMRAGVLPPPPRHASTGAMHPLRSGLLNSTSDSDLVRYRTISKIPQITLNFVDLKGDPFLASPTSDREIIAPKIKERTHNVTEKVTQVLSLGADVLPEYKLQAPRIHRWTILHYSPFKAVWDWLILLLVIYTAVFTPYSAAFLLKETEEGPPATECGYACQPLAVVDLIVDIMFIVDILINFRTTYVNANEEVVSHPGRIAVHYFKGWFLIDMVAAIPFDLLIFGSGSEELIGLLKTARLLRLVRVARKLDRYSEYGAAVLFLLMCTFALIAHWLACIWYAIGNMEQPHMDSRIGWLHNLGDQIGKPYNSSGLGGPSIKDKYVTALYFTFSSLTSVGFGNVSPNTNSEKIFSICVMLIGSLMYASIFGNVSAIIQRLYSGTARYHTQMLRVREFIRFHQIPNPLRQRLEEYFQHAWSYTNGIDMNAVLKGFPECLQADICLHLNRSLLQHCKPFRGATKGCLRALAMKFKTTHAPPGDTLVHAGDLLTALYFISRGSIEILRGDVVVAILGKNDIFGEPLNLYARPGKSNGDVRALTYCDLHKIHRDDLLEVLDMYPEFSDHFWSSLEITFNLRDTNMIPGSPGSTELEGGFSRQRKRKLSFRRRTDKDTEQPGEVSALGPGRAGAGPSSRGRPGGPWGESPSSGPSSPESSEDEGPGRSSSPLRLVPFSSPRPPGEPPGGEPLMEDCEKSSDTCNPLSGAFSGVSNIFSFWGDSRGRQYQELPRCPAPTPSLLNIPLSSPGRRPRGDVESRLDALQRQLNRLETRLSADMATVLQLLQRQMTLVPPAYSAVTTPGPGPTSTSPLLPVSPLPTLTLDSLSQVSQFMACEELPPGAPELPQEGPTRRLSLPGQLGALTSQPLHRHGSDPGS

Compound	pIC50 [1]	Activity [2]	also measured
CC(=O)N1CCC(C(=O)N(CCCN2CCC(C(=O)N(C)Cc3ccccc3)CC2)c2cccc(Cl)c2)CC1	7.19	Non-toxic	
CC(=O)N1CCC(C(=O)N(CCCN2CCC(C(=O)NCc3ccccc3)CC2)c2cccc(Cl)c2)CC1	7.59	Non-toxic	half-life [3]: 44.4 min; Vd [4]: 1.23 L/kg; inhibition at 3 µM [5]: 15.2%; AUC(0-t) at 24 h [6]: 3250 ng·h/mL; pIC50 [7]: 7.14; half-life [8]: 42.6 min; AUC(0-t) at 24 h [9]: 3130 ng·h/mL; bioavailability [10]: 15%; Vdss [11]: 8.99 L/kg; clearance [12]: 20.8 mL/min/kg; CL/F [13]: 148 mL/min/kg
CC(=O)N1CCC(C(=O)N(CCCN2CCC(C(=O)NCc3ccc(F)cc3)CC2)c2cccc(Cl)c2)CC1	7.45	Non-toxic	
CC(=O)N1CCC(C(=O)N(CCCN2CCC(C(=O)NCc3ccc(C#N)cc3)CC2)c2cccc(Cl)c2)CC1	7.12	Non-toxic	
CC(=O)N1CCC(C(=O)N(CCCN2CCC(C(=O)Nc3ccccc3)CC2)c2cccc(Cl)c2)CC1	< 6.00	Non-toxic	
CCN(C(=O)C1CCN(CCCN(C(=O)C2CCN(C(C)=O)CC2)c2cccc(Cl)c2)CC1)c1ccccc1	< 6.00	Non-toxic	
CC(=O)N1CCC(C(=O)N(CCCN2CCC(C(=O)NCCc3ccccc3)CC2)c2cccc(Cl)c2)CC1	7.12	Non-toxic	
CC(=O)N1CCC(C(=O)N(CCCN2CCC(C(=O)NCCc3ccc(F)cc3)CC2)c2cccc(Cl)c2)CC1	6.71	Non-toxic	
CCN(C(=O)Cc1ccccc1)C1CCN(CCCN(C(=O)C2CCN(C(C)=O)CC2)c2cccc(Cl)c2)CC1	6.60		pIC50 [14]: 8.15
Cc1nnc(C(C)C)n1[C@H]1C[C@H]2CC[C@@H](C1)N2CC[C@H](NC(=O)C1CCC(F)(F)CC1)c1ccccc1 [MARAVIROC]			pIC50 [7]: 8.96

More lines, main results first:

pIC50 [1]	Compound	Activity [2]	also measured
6.69	CCN(Cc1ccc(C)cc1)C(=O)C1CCN(CCCN(C(=O)C2CCN(C(C)=O)CC2)c2cccc(Cl)c2)CC1	Non-toxic	
6.49	CCN(Cc1ccc(F)cc1)C(=O)C1CCN(CCCN(C(=O)C2CCN(C(C)=O)CC2)c2cccc(Cl)c2)CC1	Non-toxic	
7.03	CCN(Cc1ccc(Cl)cc1)C(=O)C1CCN(CCCN(C(=O)C2CCN(C(C)=O)CC2)c2cccc(Cl)c2)CC1	Non-toxic	
6.32	CCN(Cc1ccc(C#N)cc1)C(=O)C1CCN(CCCN(C(=O)C2CCN(C(C)=O)CC2)c2cccc(Cl)c2)CC1	Non-toxic	
7.59	CC(=O)N1CCC(C(=O)N(CCCN2CCC(C(=O)NCc3ccc(Cl)cc3)CC2)c2cccc(Cl)c2)CC1	Non-toxic	pIC50 [7]: 7.03
7.06	CC(=O)N1CCC(C(=O)N(CCCN2CCC(C(=O)NCCc3ccc(Cl)cc3)CC2)c2cccc(Cl)c2)CC1	Non-toxic	
7.58	CCN(CCc1ccccc1)C(=O)C1CCN(CCCN(C(=O)C2CCN(C(C)=O)CC2)c2cccc(Cl)c2)CC1	Non-toxic	
6.82	CCN(CCc1ccc(F)cc1)C(=O)C1CCN(CCCN(C(=O)C2CCN(C(C)=O)CC2)c2cccc(Cl)c2)CC1	Non-toxic	
6.90	CCN(CCc1ccc(Cl)cc1)C(=O)C1CCN(CCCN(C(=O)C2CCN(C(C)=O)CC2)c2cccc(Cl)c2)CC1	Non-toxic	
6.28	CCN(Cc1ccccc1)C(=O)C1CCN(CCCN(C(=O)C2CCN(C(C)=O)CC2)c2cccc(Cl)c2)CC1	Non-toxic	
